14 compounds from ChEMBL document CHEMBL4411336, “2-Aminothiazole Derivatives as Selective Allosteric Modulators of the Protein Kinase CK2. 2. Structure-Based Optimization and Investigation of Effects Specific to the Allosteric Mode of Action” (J Med Chem, 2019) can be followed below.

Activity calls are given as the source filed them. No cut-off for these calls is given here.

The target of data set [1] is T1, Casein kinase II subunit alpha (Homo sapiens, UniProt P68400). Particulars: HeLa, 40 uM.
Target sequence in this assay (P68400 whole entry, looked up): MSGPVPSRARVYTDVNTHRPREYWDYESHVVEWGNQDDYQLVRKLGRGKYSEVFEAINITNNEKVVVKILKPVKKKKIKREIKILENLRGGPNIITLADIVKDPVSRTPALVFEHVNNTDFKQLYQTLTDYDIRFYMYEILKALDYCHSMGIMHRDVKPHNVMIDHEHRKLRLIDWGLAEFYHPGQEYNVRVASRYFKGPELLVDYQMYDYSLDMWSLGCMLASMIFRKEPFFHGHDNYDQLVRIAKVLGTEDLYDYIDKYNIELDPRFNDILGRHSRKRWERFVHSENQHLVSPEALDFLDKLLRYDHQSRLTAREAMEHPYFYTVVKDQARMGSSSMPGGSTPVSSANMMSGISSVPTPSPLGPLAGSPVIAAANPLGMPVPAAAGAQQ
Data set [2] has as its system 786-0. The data set can be described thus: Growth inhibition of human 786-0 cells after 24 hrs by MTT assay. The following applies: 786-0, 24 h. In kind it is functional. In a few lines: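 786-O grown in RPMI 1640 with 10% FCS, pen/strep, 37 °C, 5% CO2; assays in medium with 0.1% or 0.5% serum. Cells seeded at 1 × 10^4/well, next day given fresh medium with inhibitor at various concentrations, DMSO (0.25%) control, 24 h. MTT 2 h at 37 °C, SDS/HCl solubilization 4 h, absorbance 570 nm. GI50 by linear interpolation on log[c] scale; at least two independent experiments.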
(Tetrazolium assays rely on reduction of a dye to a coloured formazan, in cell work by metabolically active cells.)

The target of data set [3] is Serine/threonine-protein kinase Chk2 (Homo sapiens) (UniProt O96017). Particulars: 5 uM.
Chain of Serine/threonine-protein kinase Chk2 (Homo sapiens) (O96017 whole entry, canonical isoform): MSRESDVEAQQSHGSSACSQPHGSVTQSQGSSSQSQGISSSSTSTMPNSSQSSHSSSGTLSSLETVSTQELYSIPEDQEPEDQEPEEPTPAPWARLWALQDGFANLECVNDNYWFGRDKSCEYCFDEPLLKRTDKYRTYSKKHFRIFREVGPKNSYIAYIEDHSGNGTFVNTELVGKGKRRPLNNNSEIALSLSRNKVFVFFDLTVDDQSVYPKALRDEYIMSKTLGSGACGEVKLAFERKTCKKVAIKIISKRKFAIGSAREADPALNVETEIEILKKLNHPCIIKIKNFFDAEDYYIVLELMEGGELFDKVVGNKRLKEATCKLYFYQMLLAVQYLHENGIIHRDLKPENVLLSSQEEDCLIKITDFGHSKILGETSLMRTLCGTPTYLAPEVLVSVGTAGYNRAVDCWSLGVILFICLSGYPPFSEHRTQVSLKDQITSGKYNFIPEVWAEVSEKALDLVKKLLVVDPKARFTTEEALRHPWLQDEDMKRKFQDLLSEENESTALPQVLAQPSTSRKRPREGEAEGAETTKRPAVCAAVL
Data set [4] deals with Casein kinase I isoform gamma-1 (Homo sapiens) (UniProt Q9HCP0). Nature of the data set: Inhibition of recombinant full length human GST-tagged CK1gamma1 expressed in baculovirus expression system assessed as reduction in enzyme activity at 5 uM in presence of ATP relative to control.
The target in data set [5] is Aurora kinase B (Homo sapiens) (UniProt Q96GD4). The data set can be described thus: Inhibition of recombinant full length human His-tagged AURKB expressed in baculovirus expression system assessed as reduction in enzyme activity at 5 uM in presence of ATP relative to control.
Chain of Aurora kinase B (Homo sapiens) (Q96GD4 whole entry): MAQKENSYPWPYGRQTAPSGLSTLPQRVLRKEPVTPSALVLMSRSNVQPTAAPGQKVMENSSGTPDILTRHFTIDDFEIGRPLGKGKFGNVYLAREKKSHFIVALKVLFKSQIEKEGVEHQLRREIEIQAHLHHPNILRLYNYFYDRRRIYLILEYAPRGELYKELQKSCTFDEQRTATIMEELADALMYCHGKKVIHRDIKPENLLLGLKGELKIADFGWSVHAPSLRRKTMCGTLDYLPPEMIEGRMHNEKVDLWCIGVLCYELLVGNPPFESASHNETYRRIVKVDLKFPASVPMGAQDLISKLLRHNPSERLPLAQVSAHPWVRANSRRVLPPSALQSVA
Data set [6] concerns the target Dual specificity protein kinase CLK1 (Homo sapiens) (UniProt P49759). Particulars: 5 uM.
Data set [7] relates to 786-0. Nature of the data set: Growth inhibition of human 786-0 cells at 25 uM after 24 hrs by MTT assay relative to control. In kind it is functional. The following applies: 786-0, 24 h, read-out: GI.
The subject of data set [8] is 786-0. The data set can be described thus: cells. The following applies: Homo sapiens, 786-0, 24 h.
Data set [9] concerns U138-MG. The data set can be described thus: Growth inhibition of human U138MG cells after 24 hrs by MTT assay. The class given is functional.
The target in data set [10] is Receptor tyrosine-protein kinase erbB-2 (Homo sapiens) (UniProt P04626). Nature of the data set: Inhibition of human His-tagged ERBB2 expressed in baculovirus expression system assessed as reduction in enzyme activity at 5 uM in presence of ATP relative to control. Set-up: scale not given: the % may be the effect or the level left.
Chain of Receptor tyrosine-protein kinase erbB-2 (Homo sapiens) (P04626 whole entry): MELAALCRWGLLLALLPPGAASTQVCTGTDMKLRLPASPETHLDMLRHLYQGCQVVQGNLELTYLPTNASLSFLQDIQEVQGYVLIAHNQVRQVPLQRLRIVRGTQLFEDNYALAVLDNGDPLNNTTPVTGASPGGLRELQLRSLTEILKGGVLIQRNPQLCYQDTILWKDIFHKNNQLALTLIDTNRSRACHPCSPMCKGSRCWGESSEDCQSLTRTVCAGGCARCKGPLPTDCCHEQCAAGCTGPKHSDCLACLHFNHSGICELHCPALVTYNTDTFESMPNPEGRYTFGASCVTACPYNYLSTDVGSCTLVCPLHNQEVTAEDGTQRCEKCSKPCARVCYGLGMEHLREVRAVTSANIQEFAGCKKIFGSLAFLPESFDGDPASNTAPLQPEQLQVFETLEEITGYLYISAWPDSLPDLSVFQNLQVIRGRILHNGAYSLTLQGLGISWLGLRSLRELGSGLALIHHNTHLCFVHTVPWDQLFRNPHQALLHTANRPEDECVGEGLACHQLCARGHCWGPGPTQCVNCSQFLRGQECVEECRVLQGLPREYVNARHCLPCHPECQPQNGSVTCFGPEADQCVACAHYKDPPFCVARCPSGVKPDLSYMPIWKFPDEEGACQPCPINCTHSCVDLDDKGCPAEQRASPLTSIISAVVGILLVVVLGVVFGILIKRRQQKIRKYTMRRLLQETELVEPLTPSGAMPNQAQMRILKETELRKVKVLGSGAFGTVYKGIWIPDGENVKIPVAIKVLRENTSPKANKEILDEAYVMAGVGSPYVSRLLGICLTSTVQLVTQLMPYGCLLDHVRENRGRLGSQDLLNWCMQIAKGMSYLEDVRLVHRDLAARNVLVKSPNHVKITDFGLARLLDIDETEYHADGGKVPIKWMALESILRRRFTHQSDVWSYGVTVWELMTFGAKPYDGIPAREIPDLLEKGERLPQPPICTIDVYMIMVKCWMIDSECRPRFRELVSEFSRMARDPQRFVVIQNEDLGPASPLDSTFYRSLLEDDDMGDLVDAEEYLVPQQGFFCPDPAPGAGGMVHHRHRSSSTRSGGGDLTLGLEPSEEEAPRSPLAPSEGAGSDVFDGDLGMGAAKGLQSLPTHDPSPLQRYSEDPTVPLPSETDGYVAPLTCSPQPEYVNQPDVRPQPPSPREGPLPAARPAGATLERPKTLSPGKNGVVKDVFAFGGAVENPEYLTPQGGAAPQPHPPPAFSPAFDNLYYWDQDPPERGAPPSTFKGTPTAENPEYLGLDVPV
In data set [11] the target is Cyclin-dependent kinase 1/cyclin B1 (Homo sapiens) (UniProt P06493+P14635). Particulars: 5 uM.
Data set [12] deals with Glycogen synthase kinase-3 beta (Homo sapiens) (UniProt P49841). The data set can be described thus: Inhibition of recombinant full length human His-tagged GSK3beta expressed in baculovirus expression system assessed as reduction in enzyme activity at 5 uM in presence of ATP relative to control.
Chain of Glycogen synthase kinase-3 beta (Homo sapiens) (P49841 whole entry, looked up): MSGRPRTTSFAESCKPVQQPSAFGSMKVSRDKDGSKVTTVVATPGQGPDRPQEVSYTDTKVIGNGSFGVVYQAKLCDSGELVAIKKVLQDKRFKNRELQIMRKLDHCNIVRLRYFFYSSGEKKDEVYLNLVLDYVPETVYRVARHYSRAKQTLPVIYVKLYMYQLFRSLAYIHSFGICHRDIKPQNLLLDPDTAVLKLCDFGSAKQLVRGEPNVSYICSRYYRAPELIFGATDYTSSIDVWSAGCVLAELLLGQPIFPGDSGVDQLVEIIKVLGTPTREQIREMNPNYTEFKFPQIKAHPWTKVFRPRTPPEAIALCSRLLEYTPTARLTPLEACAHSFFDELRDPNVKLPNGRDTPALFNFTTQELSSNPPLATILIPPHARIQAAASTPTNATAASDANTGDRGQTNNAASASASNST
Data set [13] has as its system NCI-H1299. The data set can be described thus: Growth inhibition of human H1299 cells after 24 hrs by MTT assay. The class given is functional. Particulars: NCI-H1299, 24 h.
Data set [14] concerns DU-145. The data set can be described thus: Growth inhibition of human DU145 cells after 24 hrs by MTT assay. In kind it is functional. The following applies: DU-145, 24 h.
Data set [15] concerns the target Tyrosine-protein kinase ABL1 (Homo sapiens) (UniProt P00519). Particulars: 5 uM.
Data set [16] relates to 786-0. The data set can be described thus: cells. Particulars: Homo sapiens, 786-0, 24 h. The source holds these as a separate data set.
Data set [17] is filed under the species Homo sapiens. Nature of the data set: Inhibition of human PI3K assessed as reduction in enzyme activity at 5 uM in presence of ATP relative to control.
The nature of data set [18]: Growth inhibition of human MCF10A cells after 24 hrs by MTT assay. In kind it is cell-based, MCF-10A.
For data set [19], the target named is Activin receptor type-1 (Homo sapiens) (UniProt Q04771). Nature of the data set: Inhibition of recombinant human catalytic GST-tagged ACVR1 expressed in baculovirus expression system assessed as reduction in enzyme activity at 5 uM in presence of ATP relative to control.
Chain of Activin receptor type-1 (Homo sapiens) (Q04771 whole entry): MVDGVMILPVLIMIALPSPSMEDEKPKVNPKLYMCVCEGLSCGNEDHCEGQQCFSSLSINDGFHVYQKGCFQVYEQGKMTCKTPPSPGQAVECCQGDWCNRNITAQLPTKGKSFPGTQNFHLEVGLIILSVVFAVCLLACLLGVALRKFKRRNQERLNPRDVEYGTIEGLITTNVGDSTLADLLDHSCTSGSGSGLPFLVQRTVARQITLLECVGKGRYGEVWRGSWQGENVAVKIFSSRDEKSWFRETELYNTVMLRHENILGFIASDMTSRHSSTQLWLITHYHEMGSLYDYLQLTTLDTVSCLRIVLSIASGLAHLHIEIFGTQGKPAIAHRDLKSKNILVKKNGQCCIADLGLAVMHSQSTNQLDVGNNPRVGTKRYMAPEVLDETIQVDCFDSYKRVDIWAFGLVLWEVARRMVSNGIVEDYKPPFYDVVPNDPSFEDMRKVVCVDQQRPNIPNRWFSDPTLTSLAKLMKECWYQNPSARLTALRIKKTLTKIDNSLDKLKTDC
Data set [20] concerns the target Dual specificity protein kinase CLK2 (Homo sapiens) (UniProt P49760). Particulars: 5 uM.
For data set [21], the system named is PC-3. Nature of the data set: Growth inhibition of human PC3 cells after 24 hrs by MTT assay. The following applies: PC-3, 24 h. In kind it is functional.
Data set [22] has as its target Epidermal growth factor receptor (Homo sapiens) (UniProt P00533). Nature of the data set: Inhibition of human EGFR assessed as reduction in enzyme activity at 5 uM in presence of ATP relative to control. Also noted: scale not given: the % may be the effect or the level left.
Data set [23] is described as follows: Growth inhibition of human RPTEC cells after 24 hrs by MTT assay. In kind it is cell-based.
Data set [24] addresses Serine/threonine-protein kinase pim-1 (Homo sapiens) (UniProt P11309). Nature of the data set: Inhibition of human PIM1 assessed as reduction in enzyme activity at 5 uM in presence of ATP relative to control. Also noted: scale not given: the % may be the effect or the level left.
For data set [25] the target is unchanged. The data set can be described thus: Inhibition of recombinant full length human His-tagged PIM1 expressed in baculovirus expression system assessed as reduction in enzyme activity at 5 uM in presence of ATP relative to control.
The target of data set [26] is Dual specificity protein kinase CLK4 (Homo sapiens) (UniProt Q9HAZ1). Nature of the data set: Inhibition of recombinant full length human GST-tagged CLK4 expressed in baculovirus expression system assessed as reduction in enzyme activity at 5 uM in presence of ATP relative to control.
Chain of Dual specificity protein kinase CLK4 (Homo sapiens) (Q9HAZ1 whole entry, looked up): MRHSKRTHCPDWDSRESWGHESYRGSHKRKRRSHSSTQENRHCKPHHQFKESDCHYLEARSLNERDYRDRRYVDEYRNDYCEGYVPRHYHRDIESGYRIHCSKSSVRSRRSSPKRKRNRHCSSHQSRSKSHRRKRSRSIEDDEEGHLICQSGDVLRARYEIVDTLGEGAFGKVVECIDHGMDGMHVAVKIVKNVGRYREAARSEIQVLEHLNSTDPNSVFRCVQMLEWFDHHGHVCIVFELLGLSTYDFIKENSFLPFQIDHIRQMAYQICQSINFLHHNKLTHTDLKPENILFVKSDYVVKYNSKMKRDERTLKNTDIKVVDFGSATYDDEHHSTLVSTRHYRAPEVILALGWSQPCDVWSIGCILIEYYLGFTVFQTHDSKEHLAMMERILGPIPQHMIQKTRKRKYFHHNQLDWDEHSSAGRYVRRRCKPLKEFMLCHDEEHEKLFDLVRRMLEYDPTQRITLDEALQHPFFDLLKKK
Data set [27] has as its target T1, Casein kinase II subunit alpha. The data set can be described thus: Inhibition of recombinant human GST-tagged CK2alpha in presence of ATP by radiometric kinase assay.
Target sequence in this assay (P68400 whole entry): as the sequence (P68400 whole entry, looked up) above

Chain of Serine/threonine-protein kinase pim-1 (Homo sapiens) (P11309 whole entry, looked up): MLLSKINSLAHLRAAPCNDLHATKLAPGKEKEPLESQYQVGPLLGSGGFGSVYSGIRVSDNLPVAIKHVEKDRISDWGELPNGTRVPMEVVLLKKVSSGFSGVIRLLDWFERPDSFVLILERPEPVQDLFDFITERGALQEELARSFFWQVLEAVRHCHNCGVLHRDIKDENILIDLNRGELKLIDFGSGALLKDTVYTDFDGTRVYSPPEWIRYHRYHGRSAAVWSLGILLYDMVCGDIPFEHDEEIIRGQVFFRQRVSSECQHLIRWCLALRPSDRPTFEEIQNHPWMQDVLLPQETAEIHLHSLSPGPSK
Chain of Dual specificity protein kinase CLK1 (Homo sapiens) (P49759 whole entry, looked up): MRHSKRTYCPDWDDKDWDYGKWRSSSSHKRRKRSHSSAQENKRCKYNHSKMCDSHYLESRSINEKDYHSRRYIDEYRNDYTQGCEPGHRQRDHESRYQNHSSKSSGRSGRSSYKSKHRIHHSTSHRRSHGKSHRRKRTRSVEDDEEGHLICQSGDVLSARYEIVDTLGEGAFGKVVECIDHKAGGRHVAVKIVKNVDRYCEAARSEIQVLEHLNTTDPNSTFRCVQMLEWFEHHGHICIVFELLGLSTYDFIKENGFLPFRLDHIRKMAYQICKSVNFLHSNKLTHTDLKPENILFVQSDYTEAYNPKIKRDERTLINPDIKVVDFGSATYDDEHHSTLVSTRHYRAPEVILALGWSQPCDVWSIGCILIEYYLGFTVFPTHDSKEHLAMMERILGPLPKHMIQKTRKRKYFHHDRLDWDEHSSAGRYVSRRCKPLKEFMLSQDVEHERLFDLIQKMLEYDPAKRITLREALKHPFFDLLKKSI

The inhibition is the share of the control response that was lost under treatment. What is called GI50 is the concentration giving 50% growth inhibition. Consider `O=C(O)c1ccc(Nc2nc(-c3cccc(Br)c3)cs2)cc1`, for which the inhibition result in data set [1] was “Active”. The compound further yielded a GI50 in data set [2] of 25 µM.

Broadly, the EC50 is the midpoint of the concentration-response curve. Consider `O=C(O)c1ccc(Nc2nc(-c3ccc4ccccc4c3)cs2)cc1O`, for which the inhibition in [3] is 20 to 30%; in data set [4], 32%; in data set [5], 62%; in [6] it was 20 to 30%; in [11], 20 to 30%; in data set [12] it was 41%. The inhibition is 20 to 30% in [15]; 53% in [17]; 0% in data set [19]; 20 to 30% in data set [20]; 60% in data set [25]; 23% in [26]. For the same compound, the inhibition of growth at 25 µM in [7] worked out at 87%. Moreover, the half-maximal effective concentration (EC50) in data set [8] turned out to be 4.9 µM; in data set [16], 4.6 µM. For the same compound, the GI50 in [9] worked out at 13 µM; in data set [13], 9 µM; in [14], 20 µM; in data set [21] it was 7 µM; in data set [2], 5 µM. Moreover, the results for the Activity in data set [10], in data set [22] and in [24] were 70%, 21% and 60%, respectively. Moreover, the GI50 at 24 h in [18] turned out to be 10 µM; in [23], 27 µM.

What is called IC50 is the concentration needed to halve the response being measured. In the case of `O=C(O)c1ccc(Nc2nc(-c3ccc(O)cc3O)cs2)cc1`, the IC50 in data set [27] is 7 µM.

For the compound `N#Cc1ccc(Nc2nc(-c3ccc4ccccc4c3)cs2)cc1`, in data set [27], the IC50 was above 50 µM.

Take `O=[N+]([O-])c1cccc(-c2csc(Nc3ccccc3)n2)c1`: the IC50 in [27] was above 25 µM.

For `CC(=O)OCOC(=O)c1ccc(Nc2nc(-c3cccc([N+](=O)[O-])c3)cs2)cc1`, the inhibition of growth at 25 µM in data set [7] was 42%.

For `CS(=O)(=O)NC(=O)c1ccc(Nc2nc(-c3ccc4ccccc4c3)cs2)cc1`, the inhibition of growth at 25 µM in data set [7] amounted to 23%.

Take `c1ccc(Nc2nc(-c3ccc4ccccc4c3)cs2)cc1`: the IC50 in data set [27] is above 50 µM.

In the case of `CC(=O)OCOC(=O)c1ccc(Nc2nc(-c3ccsc3)cs2)cc1`, the inhibition of growth at 25 µM in [7] worked out at 48%.

Regarding `O=C(O)Cc1ccc(Nc2nc(-c3cccc([N+](=O)[O-])c3)cs2)cc1`, the IC50 in data set [27] was above 50 µM.

As for `CC(=O)OCOC(=O)c1ccc(Nc2nc(-c3ccc4ccccc4c3)cs2)cc1`, the inhibition of growth at 25 µM in [7] stood at 45%.

For `Cc1ccc(S(=O)(=O)NC(=O)c2ccc(Nc3nc(-c4ccc5ccccc5c4)cs3)cc2)cc1`, the inhibition of growth at 25 µM in data set [7] was 87%.

Turning to `COC(=O)c1ccc(Nc2nc(-c3cccc([N+](=O)[O-])c3)cs2)cc1`, the IC50 in data set [27] is above 25 µM.

On to `CC(C)(C)c1csc(Nc2ccc(C(=O)O)cc2)n1`, for which, in data set [27], the IC50 is above 50 µM.
